Assay results published in ChEMBL document CHEMBL1127381, “Synthesis and 5-lipoxygenase inhibitory activities of some novel 2-substituted 5-benzofuran hydroxamic acids” (J Med Chem, 1994).

Tests used:
[1] = biological target: T1, Polyunsaturated fatty acid 5-lipoxygenase (Mus musculus) (UniProt P48999); assay: In vivo inhibition of 5-lipoxygenase (LTC4) in the mouse zymosan peritonitis assay at an oral dose of 30 mg/Kg; format: functional, organism-based
T1 sequence (whole entry): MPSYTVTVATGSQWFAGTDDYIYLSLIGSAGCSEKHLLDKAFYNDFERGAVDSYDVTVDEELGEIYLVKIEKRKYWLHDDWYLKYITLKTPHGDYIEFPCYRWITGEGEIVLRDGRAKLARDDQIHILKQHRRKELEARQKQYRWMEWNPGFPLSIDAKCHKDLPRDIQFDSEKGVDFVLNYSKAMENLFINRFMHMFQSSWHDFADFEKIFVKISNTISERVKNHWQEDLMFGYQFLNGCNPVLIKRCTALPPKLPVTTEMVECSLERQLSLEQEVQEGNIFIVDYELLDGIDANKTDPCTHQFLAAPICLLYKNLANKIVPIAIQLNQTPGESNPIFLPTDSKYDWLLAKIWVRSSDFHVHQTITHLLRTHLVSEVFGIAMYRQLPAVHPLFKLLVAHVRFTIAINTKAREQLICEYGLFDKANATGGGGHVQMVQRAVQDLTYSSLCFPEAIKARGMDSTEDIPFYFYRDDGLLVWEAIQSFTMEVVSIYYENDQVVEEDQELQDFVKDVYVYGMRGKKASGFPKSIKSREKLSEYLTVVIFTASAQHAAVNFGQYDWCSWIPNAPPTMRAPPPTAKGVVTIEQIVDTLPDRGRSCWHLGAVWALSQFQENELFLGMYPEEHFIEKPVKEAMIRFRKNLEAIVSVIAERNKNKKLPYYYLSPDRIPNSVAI
Summary of the method: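 Male CD-1 mice (18–25 g) given compound orally in PEG 200. Zymosan-A (3 mg in 0.9% saline) injected ip 1 h later. Mice killed 15 min after zymosan; peritoneum lavaged with 10 μM indomethacin. Fluid extracted in cold 95% ethanol and dried. LTC4 measured by [3H]RIA on 1:20 dilution. Values are mean percent inhibition per animal ± SEM.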

[2] = biological target: T2, Polyunsaturated fatty acid 5-lipoxygenase (Rattus norvegicus, UniProt P12527); assay: In vitro inhibition of 5-lipoxygenase (5-HETE) derived from the 9000xg supernatant of RBL broken cell assay; format: cell-based
T2 sequence (P12527 whole entry): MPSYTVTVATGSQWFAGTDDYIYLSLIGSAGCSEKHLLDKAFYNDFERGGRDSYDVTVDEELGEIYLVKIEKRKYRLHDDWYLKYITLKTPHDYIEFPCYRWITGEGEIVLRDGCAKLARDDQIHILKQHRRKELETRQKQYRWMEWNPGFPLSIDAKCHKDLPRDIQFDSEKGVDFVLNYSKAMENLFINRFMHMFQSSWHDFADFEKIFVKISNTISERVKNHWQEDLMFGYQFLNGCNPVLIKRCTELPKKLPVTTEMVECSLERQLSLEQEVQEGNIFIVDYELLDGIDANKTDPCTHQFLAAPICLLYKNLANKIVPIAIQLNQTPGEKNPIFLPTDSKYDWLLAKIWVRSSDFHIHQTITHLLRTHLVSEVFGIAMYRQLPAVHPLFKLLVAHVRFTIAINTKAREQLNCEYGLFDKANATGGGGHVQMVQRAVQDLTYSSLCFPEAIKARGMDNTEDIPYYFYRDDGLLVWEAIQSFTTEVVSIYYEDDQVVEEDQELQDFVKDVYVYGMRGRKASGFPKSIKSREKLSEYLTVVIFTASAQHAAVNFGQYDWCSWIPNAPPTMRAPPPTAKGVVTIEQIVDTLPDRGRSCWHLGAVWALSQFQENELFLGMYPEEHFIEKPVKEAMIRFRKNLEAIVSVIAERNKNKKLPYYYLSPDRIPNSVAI
Summary of the method: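 RBL-1 cells grown in suspension, washed, suspended at 5 × 10^7 cells/mL in NaHPO4/CaCl2 buffer, homogenized at 0 °C, spun 9000g for 50 min. Supernatant preincubated with compound 5 min at 37 °C, then [14C]arachidonic acid added and incubated 20 min at 37 °C. Reaction stopped with 2 N formic acid. 5-HETE formation measured radiometrically.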

Row | Compound | inhibition [1] [%] | IC50 [2] [nM] | ED50 [1] [mg/kg]
1 | CC(c1ccc2oc(-c3ccccc3)cc2c1)N(O)C(=O)c1cccs1 (configuration not stated) | 29.1 | 250 | –
2 | CCOC(=O)CCC(=O)N(O)C(C)c1ccc2oc(-c3ccccc3)cc2c1 (configuration not stated) | – | 50 | –
3 | CC(=O)N(O)C(C)c1ccc(OCCc2ccccc2)cc1 (configuration not stated) | – | 410 | –
4 | COc1cc(-c2cc3cc(C(C)N(O)C(C)=O)ccc3o2)cc(OC)c1OC (configuration not stated) | 42.1 | 310 | –
5 | COc1cc(-c2cc3cc(C(C)N(O)C(N)=O)ccc3o2)cc(OC)c1OC (configuration not stated) | – | 50 | 17.5
6 | CC(c1ccc2oc(-c3ccccc3)cc2c1)N(O)C(=O)c1ccco1 (configuration not stated) | 32.9 | 40 | –
7 | CC(c1ccc2oc(-c3ccccc3)cc2c1)N(O)C(=O)c1ccccc1 (configuration not stated) | 46.2 | – | –
8 | CCCCc1cc2cc(C(C)N(O)C(=O)CCCC(=O)OC)ccc2o1 (configuration not stated) | 28.6 | 50 | –
9 | CC(=O)N(O)C(C)c1ccc2oc(-c3ccccc3)cc2c1 (configuration not stated) | – | 490 | 22.1
10 | CC(=O)OCC(=O)N(O)C(C)c1ccc2oc(-c3ccccc3)cc2c1 (configuration not stated) | 18.9 | 160 | –
11 | COc1ccc2cc(-c3cc4cc(C(C)N(O)C(C)=O)ccc4o3)ccc2c1 (configuration not stated) | 25.6 | 120 | –
12 | CCCCCCCCCCc1cc2cc(C(C)N(O)C(=O)CCCC(=O)OC)ccc2o1 (configuration not stated) | 37.3 | 150 | –
13 | COc1ccc(C(=O)N(O)C(C)c2ccc3oc(-c4ccccc4)cc3c2)cc1OC (configuration not stated) | – | 200 | –
14 | CC(c1ccc2oc(-c3ccccc3)cc2c1)N(O)C(N)=O (configuration not stated) | – | 410 | 10.3
15 | COC(=O)CCCC(=O)N(O)C(C)c1ccc2oc(-c3cc(OC)c(OC)c(OC)c3)cc2c1 (configuration not stated) | 42.1 | 40 | –
16 | CC(c1cc2ccccc2s1)N(O)C(N)=O (configuration not stated) | – | – | 2.71
17 | COCC(=O)N(O)C(C)c1ccc2oc(-c3ccccc3)cc2c1 (configuration not stated) | – | 160 | 18.6
18 | CC(c1ccc2oc(-c3ccccc3)cc2c1)N(O)C(=O)CO (configuration not stated) | – | 700 | 27.5
19 | CCCCc1cc2cc(C(C)N(O)C(C)=O)ccc2o1 (configuration not stated) | 41.4 | 50 | –
20 | CCCCCCCCCCc1cc2cc(C(C)N(O)C(C)=O)ccc2o1 (configuration not stated) | 19.5 | 410 | –
21 | COC(=O)CCCC(=O)N(O)C(C)c1ccc2oc(-c3ccccc3)cc2c1 (configuration not stated) | – | 60 | –
22 | COc1cccc(OC)c1C(=O)N(O)C(C)c1ccc2oc(-c3ccccc3)cc2c1 (configuration not stated) | – | 3000 | –
